Published values pooled from the literature.
Lines come from different studies, so protocols differ.
Observed: binding
SULT2A1: Sulfotransferase 2A1 (SULT2A1, Homo sapiens, UniProt Q06520)
VHL: von Hippel-Lindau disease tumor suppressor (VHL, Homo sapiens, UniProt P40337)
Pah: Phenylalanine-4-hydroxylase (Pah, Rattus norvegicus, UniProt P04176)

`C[C@]12CC[C@H](O)CC1=CC[C@@H]1[C@@H]2CC[C@]2(C)C(=O)CC[C@@H]12` gave a Kd of 0.29 µM (SULT2A1; fluorescence).
The Kd of `c1cncc(-c2cccc(Nc3nccc(NC4CCCCC4)n3)c2)c1` is reported as 4.4 µM (Ribosomal protein S6 kinase alpha-1, N-terminal kinase domain (RPS6KA1, Homo sapiens, UniProt Q15418); competition with immobilised ligand).
For `Cc1cc(Nc2cc3ncccc3c(N[C@@H]3C[C@H]4CC[C@@H](C3)N4CCC#N)n2)n[nH]1`, the Kd was 0.028 µM (Cyclin-dependent kinase 4, with cyclin D3 (CDK4, Homo sapiens, UniProt P11802); competition with immobilised ligand).
`Cc1cnc(-c2ccc(-c3ccc(NC(=O)Nc4c(F)cc(F)cc4F)cc3F)c3c2C(=O)NC3)[nH]1` gave a Kd of 0.024 µM (Serine/threonine-protein kinase 24 (STK24, Homo sapiens, UniProt Q9Y6E0); competition with immobilised ligand).
For `NC(=O)c1ccc[n+]([C@@H]2O[C@H](COP(=O)(O)OP(=O)(O)OC[C@H]3O[C@@H](n4cnc5c(N)ncnc54)[C@H](O)[C@@H]3O)[C@@H](O)[C@H]2O)c1`, the Kd was 467 µM (mdh (Escherichia coli, UniProt P61889); ITC).
`Cc1ncsc1-c1ccc(CNC(=O)[C@@H]2C[C@H](O)CN2C(=O)[C@@H](NC(=O)C2(F)CC2)C(C)(C)C)c(OCCc2ccc(CN3CCN(c4cc(-c5ccccc5O)nnc4N)CC3)cc2)c1` has a Kd of > 10 µM (VHL; SPR).
With `NC(=O)[C@H](NNC(=O)c1c[nH]c2ccccc12)c1ccccc1` the Kd was 3.5 µM (GTPase KRas (KRAS, Homo sapiens, UniProt P01116, G12D); MST).
`CC(C)C[C@H](N)C(=O)O` has a Kd of 93000 µM (Pah; fluorescence; pH 7.5).
For `Cc1ncsc1-c1ccc(CNC(=O)[C@@H]2C[C@@H](O)CN2C(=O)[C@@H](NC(=O)C2(F)CC2)C(C)(C)C)c(OCCOCCOCCN2CCN(c3cc(-c4ccccc4O)nnc3N)CC2)c1`, the Kd was 0.098 µM (VHL; SPR).
For `Cc1cc2nc3c(=O)[nH]c(=O)nc-3n(C[C@H](O)[C@H](O)[C@H](O)COP(=O)(O)OP(=O)(O)OC[C@H]3O[C@@H](n4cnc5c(N)ncnc54)[C@H](O)[C@@H]3O)c2cc1C`, the Kd was 0.055 µM (Annexin A11 (Homo sapiens, UniProt P50995); lysate).
`Nc1ncnc2c1ncn2[C@@H]1O[C@H](COP(=O)(O)OS(=O)(=O)O)[C@@H](OP(=O)(O)O)[C@H]1O` has a Kd of 0.25 µM (SULT2A1; fluorescence).
`N[C@H](Cc1ccccc1)C(=O)O` gave a Kd of 8400 µM (Pah; fluorescence; pH 7.5).
With `Cc1ncsc1-c1ccc(CNC(=O)[C@@H]2C[C@H](O)CN2C(=O)[C@@H](NC(=O)C2(F)CC2)C(C)(C)C)c(OCCOc2ccc(CN3CCN(c4cc(-c5ccccc5O)nnc4N)CC3)cc2)c1` the Kd was > 10 µM (VHL; SPR).
The Kd of `CC(C)[C@H](N)c1nc2cc(-c3ccncc3F)sc2c(=O)[nH]1` is reported as 0.00032 µM (Cell division cycle 7-related protein kinase (CDC7, Homo sapiens, UniProt O00311); MST).
